In ChEMBL document CHEMBL1141563, “Novel inhibitors of the Gardos channel for the treatment of sickle cell disease” (J Med Chem, 2008):
Values after ≈ are worked out from the molar mass of the structure shown.

How the values were obtained:
[1] = Solubility by shake-flask method; format: physicochemical
In short: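 Modified shake-flask method: about 1 mg compound shaken overnight in 1 mL PBS, pH 6.8. Supernatant analysed by LC/MS/MS; 2 measurements.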

Liver = experiment: Intrinsic clearance in rat liver microsome S9 fraction as % compound remaining after incubation; format: ADME, subcellular
[2] = biological target: T1, Intermediate conductance calcium-activated potassium channel protein 4 (Homo sapiens, UniProt O15554); experiment: Inhibition of Gardos channel in human RBC assessed as inhibition of ionomycin-stimulated [86Rb] efflux
[3] = biological target: T1, Intermediate conductance calcium-activated potassium channel protein 4; experiment: Inhibition of Gardos channel in human RBC assessed as […] at 10 uM
CYP3A4 = CYP3A4 (Homo sapiens, UniProt P08684); experiment: Inhibition of CYP3A4 at 10 uM; format: ADME
[4] = Cmax in Sprague-Dawley rat at 1 mg/kg, iv or 10 mg/kg, po; format: ADME, organism-based; settings: in vivo
In short: (§1)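 Male Sprague-Dawley rats (251–299 g), n = 3 per time point. Dosed 1 mg/Kg IV by tail vein in PEG-400/cremophor-EL, or 10 mg/Kg by oral gavage in 0.5% aqueous methylcellulose. Plasma sampled 0.08–24 h (IV) or 0.5–24 h (PO) and quantified by LC-MS, LLOQ 1 ng/mL. Noncompartmental analysis; Cmax and Tmax read from the data; AUC by linear-log trapezoidal rule.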

Mus musculus [5] = experiment: Effect on gardos channel activity in SAD1 mouse model at 10 mg/kg, po bid after 11 days; format: functional
Mus musculus [6] = experiment: Effect on hematocrit levels in SAD1 mouse model at 10 mg/kg, po bid after 11 days; format: functional
In short: (§2)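 Transgenic SAD-1 mice of both sexes, 3–6 months, 25–30 g, given vehicle or compound by oral gavage twice daily. Blood parameters taken at baseline and at days 7 and 14 (20 mg/kg arm) or days 11 and 21 (10 mg/kg arm). Hematocrit measured by micro-Hct centrifugation; cells washed three times in PBS (330 mOsm) at 25 °C.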

[7] = Bioavailability in Sprague-Dawley rat at 1 mg/kg, iv or 10 mg/kg, po; format: ADME, organism-based; settings: in vivo; in short: as §1
[8] = Half life in Sprague-Dawley rat at 1 mg/kg, iv or 10 mg/kg, po; format: ADME, organism-based; settings: in vivo; in short: as §1
[9] = Tmax in Sprague-Dawley rat at 1 mg/kg, iv or 10 mg/kg, po; format: ADME, organism-based; settings: in vivo; in short: as §1
Mus musculus [10] = experiment: Effect on mean corpuscular hemoglobin concentration in SAD1 mouse model at 10 mg/kg, po bid after 21 days; format: functional; in short: as §2
Mus musculus [11] = experiment: Effect on gardos channel activity in SAD1 mouse model at 10 mg/kg, po bid after 21 days; format: functional
Mus musculus [12] = experiment: Effect on mean corpuscular hemoglobin concentration in SAD1 mouse model at 10 mg/kg, po bid after 11 days; format: functional; in short: as §2
Mus musculus [13] = experiment: Effect on hematocrit levels in SAD1 mouse model at 10 mg/kg, po bid after 21 days; format: functional; in short: as §2
Mus musculus [14] = experiment: Effect on hematocrit levels in SAD1 mouse model at 20 mg/kg, po bid after 14 days; format: functional; in short: as §2
Mus musculus [15] = experiment: Effect on gardos channel activity in SAD1 mouse model assessed by measuring [86Rb]/L of cells at 20 mg/kg, po bid after 7 days; format: functional
Mus musculus [16] = experiment: Effect on hematocrit levels in SAD1 mouse model at 20 mg/kg, po bid after 7 days; format: functional; in short: as §2
Mus musculus [17] = experiment: Effect on gardos channel activity in SAD1 mouse model assessed by measuring [86Rb]/L of cells at 20 mg/kg, po bid after 14 days; format: functional
Mus musculus [18] = experiment: Effect on mean corpuscular hemoglobin concentration in SAD1 mouse model at 20 mg/kg, po bid after 7 days; format: functional; in short: as §2
Mus musculus [19] = experiment: Effect on mean corpuscular hemoglobin concentration in SAD1 mouse model at 20 mg/kg, po bid after 14 days; format: functional; in short: as §2
hERG (KCNH2) = hERG (KCNH2) (Homo sapiens, UniProt Q12809); experiment: Inhibition of human ERG at 10 uM
Sequence of hERG (KCNH2) (Q12809 whole entry): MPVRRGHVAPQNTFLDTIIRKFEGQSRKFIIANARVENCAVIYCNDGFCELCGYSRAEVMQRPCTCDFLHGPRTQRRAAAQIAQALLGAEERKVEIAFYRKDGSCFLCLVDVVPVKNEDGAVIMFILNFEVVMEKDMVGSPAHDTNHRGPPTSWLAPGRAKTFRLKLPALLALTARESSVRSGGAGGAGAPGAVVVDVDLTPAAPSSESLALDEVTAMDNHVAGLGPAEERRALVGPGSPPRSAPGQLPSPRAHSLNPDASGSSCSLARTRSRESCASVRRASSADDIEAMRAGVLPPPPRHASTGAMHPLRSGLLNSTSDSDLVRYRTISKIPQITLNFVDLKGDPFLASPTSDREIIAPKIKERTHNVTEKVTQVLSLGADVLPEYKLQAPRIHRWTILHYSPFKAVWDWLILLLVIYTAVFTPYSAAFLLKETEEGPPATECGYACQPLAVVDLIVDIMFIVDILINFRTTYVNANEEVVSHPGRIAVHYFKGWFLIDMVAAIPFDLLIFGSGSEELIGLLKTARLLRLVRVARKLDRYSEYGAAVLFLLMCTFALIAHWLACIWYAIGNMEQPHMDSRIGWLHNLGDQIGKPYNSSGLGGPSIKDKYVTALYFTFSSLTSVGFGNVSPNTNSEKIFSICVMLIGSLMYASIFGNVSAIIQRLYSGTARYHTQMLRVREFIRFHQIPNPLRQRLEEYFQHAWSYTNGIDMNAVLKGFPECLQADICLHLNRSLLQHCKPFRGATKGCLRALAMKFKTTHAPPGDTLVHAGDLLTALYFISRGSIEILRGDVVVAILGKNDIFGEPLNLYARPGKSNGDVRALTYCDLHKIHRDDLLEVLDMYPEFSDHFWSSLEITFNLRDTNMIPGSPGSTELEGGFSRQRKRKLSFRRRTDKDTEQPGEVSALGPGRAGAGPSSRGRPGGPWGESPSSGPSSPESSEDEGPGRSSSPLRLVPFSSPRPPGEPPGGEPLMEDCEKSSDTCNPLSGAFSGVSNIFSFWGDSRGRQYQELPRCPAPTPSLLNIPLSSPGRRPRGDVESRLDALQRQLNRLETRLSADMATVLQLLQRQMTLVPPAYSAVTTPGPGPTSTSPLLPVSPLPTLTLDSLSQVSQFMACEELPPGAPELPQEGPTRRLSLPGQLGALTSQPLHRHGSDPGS

T1 sequence (O15554 whole entry): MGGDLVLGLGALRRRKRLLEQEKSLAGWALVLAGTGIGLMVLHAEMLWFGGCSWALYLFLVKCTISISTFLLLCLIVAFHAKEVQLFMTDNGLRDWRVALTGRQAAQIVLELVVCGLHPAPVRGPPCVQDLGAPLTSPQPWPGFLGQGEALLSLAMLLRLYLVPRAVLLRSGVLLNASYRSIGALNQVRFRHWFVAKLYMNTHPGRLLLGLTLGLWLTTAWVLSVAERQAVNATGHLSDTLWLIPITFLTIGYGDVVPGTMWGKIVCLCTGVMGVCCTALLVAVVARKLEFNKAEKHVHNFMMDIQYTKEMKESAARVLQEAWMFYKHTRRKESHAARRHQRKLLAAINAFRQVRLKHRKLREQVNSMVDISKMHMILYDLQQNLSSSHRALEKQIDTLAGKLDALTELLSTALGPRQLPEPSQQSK
Sequence of CYP3A4 (P08684 whole entry): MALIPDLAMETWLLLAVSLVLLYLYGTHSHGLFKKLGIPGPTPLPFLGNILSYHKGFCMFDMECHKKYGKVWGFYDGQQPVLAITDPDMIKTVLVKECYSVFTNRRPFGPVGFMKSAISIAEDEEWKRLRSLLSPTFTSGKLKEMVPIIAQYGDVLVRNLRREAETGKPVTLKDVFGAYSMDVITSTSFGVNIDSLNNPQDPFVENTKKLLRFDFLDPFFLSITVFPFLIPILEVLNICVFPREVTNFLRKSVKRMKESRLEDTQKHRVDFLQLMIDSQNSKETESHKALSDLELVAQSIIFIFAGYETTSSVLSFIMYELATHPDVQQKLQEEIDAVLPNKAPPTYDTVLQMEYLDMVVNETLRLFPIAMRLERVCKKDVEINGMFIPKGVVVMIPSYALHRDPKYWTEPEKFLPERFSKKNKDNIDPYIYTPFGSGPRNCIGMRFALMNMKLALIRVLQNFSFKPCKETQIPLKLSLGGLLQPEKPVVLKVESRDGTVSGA

| solubility thermodynamic [1] | Compound remaining (Liver) | IC50 [2] | SMILES | other results |
| --- | --- | --- | --- | --- |
| 10.6 µM (≈ 3.24 µg/mL) | 61% |  | NC(=O)C(c1ccccc1)(c1ccccc1)c1ccccc1F |  |
| 2.6 µM (≈ 0.887 µg/mL) | 25% | 14 nM | NC(=O)C(c1ccc(F)cc1)(c1ccc(F)cc1)c1ccc(F)cc1 |  |
|  |  |  | O=C1Nc2ccccc2C1(c1ccccc1)c1ccccc1 | inhibition [3]: < 20% |
|  |  | 3150 nM | CN(C)C(=O)C(c1ccccc1)(c1ccccc1)c1ccccc1 |  |
| 3.8 µM (≈ 1.23 µg/mL) | 51% |  | NC(=O)C(c1ccccc1)(c1ccc(F)cc1)c1ccc(F)cc1 [SENICAPOC] | inhibition at 10 µM (CYP3A4): < 20%; Cmax [4]: 400 ng/mL; Activity (Mus musculus [5]): 3 mmol; Activity (Mus musculus [6]): 50.9%; bioavailability [7]: 51%; half-life [8]: 1 h; Tmax [9]: 4 h; Activity (Mus musculus [10]): 30.3 g/dL; Activity (Mus musculus [11]): 1.5 mmol; Activity (Mus musculus [12]): 29.5 g/dL; Activity (Mus musculus [13]): 49.9% |
| 8.3 µM (≈ 2.83 µg/mL) | 62% | 10 nM | NC(=O)C(c1ccc(F)cc1)(c1ccc(F)cc1)c1ccccc1F |  |
| 5.8 µM (≈ 1.88 µg/mL) | 40% | 9 nM | NC(=O)C(c1ccccc1)(c1ccc(F)cc1)c1ccccc1F (stereo unspecified) | inhibition at 10 µM (CYP3A4): < 20%; Activity (Mus musculus [14]): 47%; Activity (Mus musculus [15]): 4 mmol; Cmax [4]: 250 ng/mL; Activity (Mus musculus [16]): 44.5%; Activity (Mus musculus [17]): 2 mmol; half-life [8]: 2.5 h; Tmax [9]: 2 h; Activity (Mus musculus [18]): 34 g/dL; Activity (Mus musculus [19]): 27 g/dL |
|  |  | 550 nM | CNC(=O)C(c1ccccc1)(c1ccccc1)c1ccccc1 | inhibition at 10 µM (CYP3A4): < 20%; inhibition at 10 µM (hERG (KCNH2)): < 20% |
|  |  | 4300 nM | c1ccc(C(C2=NCCO2)(c2ccccc2)c2ccccc2)cc1 |  |
|  |  | 15 nM | NC(=O)C(c1ccc(F)cc1)(c1cccc(F)c1)c1cccc(F)c1 |  |
| 6.8 µM (≈ 2.32 µg/mL) | 46% | 15 nM | NC(=O)C(c1ccc(F)cc1)(c1ccccc1F)c1ccccc1F |  |
| 2.9 µM (≈ 0.886 µg/mL) | 58% | 40 nM | NC(=O)C(c1ccccc1)(c1ccccc1)c1ccc(F)cc1 |  |
| > 31 µM | 48% | 30 nM | NC(=O)C(c1ccccc1)(c1ccccc1F)c1ccccc1F |  |
| 3.4 µM (≈ 1.16 µg/mL) | 36% | 13 nM | NC(=O)C(c1cccc(F)c1)(c1cccc(F)c1)c1cccc(F)c1 |  |
|  |  | 1750 nM | CCNC(=O)C(c1ccccc1)(c1ccccc1)c1ccccc1 |  |
|  |  | 330 nM | COC(=O)C(c1ccccc1)(c1ccccc1)c1ccccc1 |  |
| 1.8 µM (≈ 0.582 µg/mL) | 44% |  | NC(=O)C(c1ccccc1)(c1ccccc1)c1ccc(F)cc1F |  |
|  |  | > 10000 nM | O=C(O)C(c1ccccc1)(c1ccccc1)c1ccccc1 |  |
| 1.2 µM (≈ 0.388 µg/mL) | 43% |  | NC(=O)C(c1ccccc1)(c1cccc(F)c1)c1cccc(F)c1 |  |
| 4.1 µM (≈ 1.4 µg/mL) | 19% | 17 nM | NC(=O)C(c1ccc(F)cc1)(c1ccc(F)cc1)c1cccc(F)c1 |  |
| 4.3 µM (≈ 1.39 µg/mL) | 63% | 14 nM | NC(=O)C(c1ccccc1)(c1ccccc1)c1ccc(F)c(F)c1 |  |
